Data published in ChEMBL document CHEMBL4033790, “Design and Synthesis of Novel Deuterated Ligands Functionally Selective for the γ-Aminobutyric Acid Type A Receptor (GABAAR) α6 Subtype with Improved Metabolic Stability and Enhanced Bioavailability” (J Med Chem, 2018).

Assays:
[1] = Terminal elimination half-life in Wistar rat plasma at 10 mg/kg, ip administered as single dose by HPLC-MS/MS analysis; format: ADME, organism-based; details: read-out: beta t1/2 (converted)
Procedure, shortened: (§1)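 Male Wistar rats (250–350 g) received a single i.p. dose of 10 mg/kg as a 5 mg/ml suspension in 85% water, 14% propylene glycol and 1% Tween 80. Three rats per time point were sacrificed at 5, 20, 60, 180 and 720 min for plasma and brain. Samples were cleaned up by solid-phase extraction and quantified by HPLC-MS/MS.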

[2] = Cmax in Wistar rat plasma at 10 mg/kg, ip administered as single dose measured at 5 to 720 mins post dose by HPLC-MS/MS analysis; format: ADME, organism-based; parameters: dose 10 mg/kg, route intraperitoneal
Procedure, shortened: (§2)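 Male Wistar rats (250-350 g) given a single 10 mg/kg i.p. dose of a 5 mg/ml suspension in 85% distilled water, 14% propylene glycol, 1% Tween 80. Three rats per time point (5, 20, 60, 180, 720 min). Blood and brain were collected after sacrifice. Drug was recovered by solid phase extraction and quantified by HPLC-MS/MS.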

[3] = system: Rattus norvegicus; experiment: Hyperlocomotor activity in Wistar rat assessed as total distance travelled at 3 to 10 mg/kg, ip after 60 mins; format: ADME, organism-based; details: in vivo, 1 h
[4] = Terminal elimination half-life in Wistar rat plasma at 2 mg/kg, iv administered as single dose by HPLC-MS/MS analysis; format: ADME, organism-based; details: read-out: beta t1/2 (converted)
Procedure, shortened: (§3)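 Male Wistar rats (250–350 g) received a single 2 mg/kg dose, by oral gavage or IV, from nanoemulsion formulations. Three rats per time point were sampled for plasma and brain at 5, 30, 120, 480 and 1440 min. Compound levels were measured by HPLC-MS/MS after solid-phase extraction; oral bioavailability was derived from plasma AUCs for the two routes.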

[5] = Cmax in Wistar rat brain at 10 mg/kg, ip administered as single dose measured at 5 to 720 mins post dose by HPLC-MS/MS analysis; format: ADME, organism-based; parameters: dose 10 mg/kg, route intraperitoneal; procedure, shortened: as §2
[6] = Oral bioavailability in Wistar rat plasma at 2 mg/kg administered as single dose via gavage by HPLC-MS/MS analysis; format: ADME, organism-based
Procedure, shortened: (§4)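 Male Wistar rats (250-350 g) received a single 2 mg/kg dose, nanoemulsion formulation, by oral gavage or IV. Three rats per time point (5, 30, 120, 480, 1440 min); plasma and brain collected. Compound extracted by solid-phase extraction and quantified by HPLC-MS/MS. Absolute oral bioavailability was calculated from plasma AUC after the two routes.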

[7] = Cmax in Wistar rat brain at 2 mg/kg, iv administered as single dose measured at 5 to 1440 mins post dose by HPLC-MS/MS analysis; format: ADME, organism-based; parameters: dose 2 mg/kg, route intravenous
Procedure, shortened: (§5)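 Absolute oral bioavailability study in Wistar rats: single 2 mg/kg dose by oral gavage or IV, using nanoemulsion formulations. Three rats per time point (5, 30, 120, 480, 1440 min). Plasma and brain were extracted by solid phase extraction and levels measured by HPLC-MS/MS. Bioavailability was calculated from plasma AUC for the two routes.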

[8] = Cmax in Wistar rat brain at 2 mg/kg administered as single dose via oral gavage measured at 5 to 1440 mins post dose by HPLC-MS/MS analysis; format: ADME, organism-based; parameters: dose 2 mg/kg, route oral; procedure, shortened: as §4
[9] = Tmax in Wistar rat brain at 10 mg/kg, ip administered as single dose by HPLC-MS/MS analysis; format: ADME, organism-based; procedure, shortened: as §1
[10] = Tmax in Wistar rat brain at 2 mg/kg administered as single dose via oral gavage by HPLC-MS/MS analysis; format: ADME, organism-based; procedure, shortened: as §3
[11] = Tmax in Wistar rat plasma at 2 mg/kg, iv administered as single dose by HPLC-MS/MS analysis; format: ADME, organism-based; procedure, shortened: as §3
[12] = Metabolic stability in mouse liver microsomes assessed as parent compound remaining at 10 uM after 60 mins by LC-MS analysis; format: ADME, microsome; details: read-out: Stability
Procedure, shortened: (§6)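 The 60 min samples of the microsomal incubation (10 μM compound, human or mouse liver microsomes at 0.5 mg/mL, NADPH regenerating system, 37 °C) were analysed by LC-MS. Detection used SIM mode with dual ESI/APCI ionization, calibrated to the retention times and masses of the parent and its O-demethylated metabolites. Peak intensities were measured.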

[13] = Tmax in Wistar rat brain at 2 mg/kg, iv administered as single dose by HPLC-MS/MS analysis; format: ADME, organism-based; procedure, shortened: as §3
[14] = system: Brain; experiment: AUC (0 to 12 hrs) in Wistar rat brain at 10 mg/kg, ip administered as single dose by HPLC-MS/MS analysis; format: ADME, organism-based; parameters: dose 10 mg/kg, time < 12 hr, route intraperitoneal; details: in vivo
[15] = Terminal elimination half-life in Wistar rat plasma at 2 mg/kg administered as single dose via oral gavage by HPLC-MS/MS analysis; format: ADME, organism-based; details: read-out: beta t1/2 (converted); procedure, shortened: as §3
[16] = Metabolic stability in human liver microsomes assessed as parent compound remaining at 10 uM after 60 mins by LC-MS analysis; format: ADME, microsome; details: read-out: Stability; procedure, shortened: as §6
[17] = Terminal elimination half-life in Wistar rat brain at 10 mg/kg, ip administered as single dose by HPLC-MS/MS analysis; format: ADME, organism-based; details: read-out: beta t1/2 (converted); procedure, shortened: as §1
[18] = Ratio of brain AUC (0 to t) to plasma AUC (0 to t), Kp of the compound in Wistar rat at 10 mg/kg, ip administered as single dose by HPLC-MS/MS analysis; format: ADME, organism-based
[19] = Tmax in Wistar rat plasma at 2 mg/kg administered as single dose via oral gavage by HPLC-MS/MS analysis; format: ADME, organism-based; procedure, shortened: as §3
[20] = system: Brain; experiment: AUC (0 to 24 hrs) in Wistar rat brain at 2 mg/kg administered as single dose via oral gavage by HPLC-MS/MS analysis; format: ADME, organism-based; parameters: time < 24 hr, dose 2 mg/kg, route oral; details: in vivo
[21] = AUC (0 to 24 hrs) in Wistar rat plasma at 2 mg/kg administered as single dose via oral gavage by HPLC-MS/MS analysis; format: ADME, organism-based; parameters: dose 2 mg/kg, time < 24 hr, route oral
[22] = AUC (0 to 24 hrs) in Wistar rat plasma at 2 mg/kg, iv administered as single dose by HPLC-MS/MS analysis; format: ADME, organism-based; parameters: dose 2 mg/kg, time < 24 hr, route intravenous
[23] = Cmax in Wistar rat plasma at 2 mg/kg administered as single dose via oral gavage measured at 5 to 1440 mins post dose by HPLC-MS/MS analysis; format: ADME, organism-based; parameters: dose 2 mg/kg, route oral; procedure, shortened: as §5
[24] = Cmax in Wistar rat plasma at 2 mg/kg, iv administered as single dose measured at 5 to 1440 mins post dose by HPLC-MS/MS analysis; format: ADME, organism-based; parameters: dose 2 mg/kg, route intravenous; procedure, shortened: as §5
[25] = AUC (0 to 12 hrs) in Wistar rat plasma at 10 mg/kg, ip administered as single dose by HPLC-MS/MS analysis; format: ADME, organism-based; parameters: time < 12 hr, dose 10 mg/kg, route intraperitoneal
[26] = Tmax in Wistar rat plasma at 10 mg/kg, ip administered as single dose by HPLC-MS/MS analysis; format: ADME, organism-based; procedure, shortened: as §1
[27] = Terminal elimination half-life in Wistar rat brain at 2 mg/kg administered as single dose via oral gavage by HPLC-MS/MS analysis; format: ADME, organism-based; details: read-out: beta t1/2 (converted); procedure, shortened: as §3
[28] = molecular target: Voltage-gated inwardly rectifying potassium channel KCNH2 (Homo sapiens, UniProt Q12809); experiment: Displacement of [3H]-dofetilide from human ERG expressed in HEK cell membranes at >10 uM after 60 to 90 mins by scintillation counting
Voltage-gated inwardly rectifying potassium channel KCNH2, sequence (Q12809 whole entry): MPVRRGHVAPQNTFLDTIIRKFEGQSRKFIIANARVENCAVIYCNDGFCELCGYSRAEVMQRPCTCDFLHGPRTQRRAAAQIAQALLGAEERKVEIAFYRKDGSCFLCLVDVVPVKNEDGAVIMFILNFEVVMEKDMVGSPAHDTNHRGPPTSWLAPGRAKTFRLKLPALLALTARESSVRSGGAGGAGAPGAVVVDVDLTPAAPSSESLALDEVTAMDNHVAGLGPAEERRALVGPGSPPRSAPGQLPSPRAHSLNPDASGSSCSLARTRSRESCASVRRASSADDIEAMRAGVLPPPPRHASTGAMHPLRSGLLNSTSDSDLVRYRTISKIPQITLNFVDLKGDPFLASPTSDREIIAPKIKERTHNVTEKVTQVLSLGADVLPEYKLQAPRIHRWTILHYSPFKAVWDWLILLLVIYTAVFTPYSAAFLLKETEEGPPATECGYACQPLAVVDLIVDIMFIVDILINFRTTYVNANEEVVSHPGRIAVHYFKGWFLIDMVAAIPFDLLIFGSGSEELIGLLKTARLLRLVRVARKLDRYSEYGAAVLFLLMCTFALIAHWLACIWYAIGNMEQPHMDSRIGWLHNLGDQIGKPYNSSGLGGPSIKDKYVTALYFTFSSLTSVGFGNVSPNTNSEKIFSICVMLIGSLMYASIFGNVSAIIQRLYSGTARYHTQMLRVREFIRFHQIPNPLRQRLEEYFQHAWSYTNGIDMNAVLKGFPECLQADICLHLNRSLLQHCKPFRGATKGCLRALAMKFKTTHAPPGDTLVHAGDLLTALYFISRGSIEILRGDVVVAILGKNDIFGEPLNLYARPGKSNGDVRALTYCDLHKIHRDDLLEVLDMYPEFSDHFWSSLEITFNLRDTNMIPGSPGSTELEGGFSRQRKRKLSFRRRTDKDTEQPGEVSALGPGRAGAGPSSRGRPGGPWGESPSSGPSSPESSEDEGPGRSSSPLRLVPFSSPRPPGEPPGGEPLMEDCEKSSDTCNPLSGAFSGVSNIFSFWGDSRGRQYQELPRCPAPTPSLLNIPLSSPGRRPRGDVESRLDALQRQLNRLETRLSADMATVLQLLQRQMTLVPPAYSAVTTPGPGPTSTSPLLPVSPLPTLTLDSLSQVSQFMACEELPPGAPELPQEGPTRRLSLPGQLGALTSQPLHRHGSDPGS

Row | Structure (SMILES) | half-life [1] | Cmax [2] | Activity [3] | half-life [4] | Cmax [5] | bioavailability [6] | Cmax [7] | Cmax [8] | Tmax [9] | Tmax [10] | Tmax [11] | remaining at 1 h, 10 µM [12] | Tmax [13] | AUC [14] | half-life [15] | remaining at 1 h, 10 µM [16] | half-life [17] | Kp [18] | Tmax [19] | AUC [20] | also measured
1 | COc1ccc(-n2nc3c4ccc(OC)cc4[nH]cc-3c2=O)cc1 | 1.51 h | 5050 ng/mL | Toxic | 5.29 h | 352 ng/g | 66.9% | 84.5 ng/g | 67.3 ng/g | 2.33 h | 1.5 h | 0 h | 80.3% | 0.86 h | 2177.98 ng·h/g | 9 h | 86.1% | 1.96 h | 0.08 | 2 h | 708.21 ng·h/g | AUC(0-t) at 24 h [21]: 1270 ng·h/mL; AUC(0-t) at 24 h [22]: 1890 ng·h/mL; Cmax [23]: 173 ng/mL; Cmax [24]: 597 ng/mL; AUC(0-t) at 12 h [25]: 28800 ng·h/mL; Tmax [26]: 1 h; half-life [27]: 12.7 h; inhibition (INH) [28]: Not Active
2 | [2H]C([2H])([2H])Oc1ccc(-n2nc3c4ccc(OC)cc4[nH]cc-3c2=O)cc1 | 3.54 h | 4430 ng/mL | Toxic | 1.95 h | 587 ng/g | 100% | 71.9 ng/g | 67.3 ng/g | 2.33 h | 3.5 h | 0 h | 92.8% | 1.36 h | 3350.72 ng·h/g | 1.4 h | 91.7% | 2.28 h | 0.13 | 5.5 h | 513.12 ng·h/g | AUC(0-t) at 24 h [21]: 3000 ng·h/mL; AUC(0-t) at 24 h [22]: 3000 ng·h/mL; Cmax [23]: 222 ng/mL; Cmax [24]: 728 ng/mL; AUC(0-t) at 12 h [25]: 24200 ng·h/mL; Tmax [26]: 1.67 h; half-life [27]: 4.2 h; inhibition (INH) [28]: Not Active
